Experimental data as given in article PMC9233244 (Diabetes, 2022).

Assays:
Assay type in all cases: in vivo, mouse
[1] = tested on: WT and Gipr−/− mice; assay: intraperitoneal glucose tolerance test in WT and Gipr−/− mice
[2] = tested on: obese high-fat-fed mice; assay: body weight and food intake in obese high-fat-fed mice
[3] = tested on: brain neuronal activity (cFos); assay: whole-brain cFos analysis; details: 120 min
Procedure, shortened: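 Chow-fed male C57BL/6J mice were acclimated with daily s.c. PBS for 4 days. On day 5 they received s.c. GIPR agonist (10 nmol/kg), PYY analog (100 nmol/kg), GDF15 (2 nmol/kg) or combinations. Mice were formalin-perfused 120 min post-dose, and brains were iDISCO+-cleared, cFos-immunostained (rabbit, 1:200), light-sheet imaged and registered. Counts came from voxel-based statistics within PBN_D/PBN_V hotspots defined by averaged PYY- and GDF15-group signal. Vehicle n = 8.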

[4] = agent alone, dosed once daily, 72-h dosing period, n = 6 per group

Row | Molecule | blood glucose in intraperitoneal glucose tolerance test [1] | weight loss in combination with the LAPYY analog ([2]; LAGIPRA 10 nmol/kg plus LAPYY analog, once daily) | body weight [2, 4] | food intake [2, 4] | number of cFos+ cells in the BST [3] | number of cFos+ cells in the NTS and DMX [3] | brain regions with decreased cFos expression ([3]; GDF15 2 nmol/kg s.c., vs vehicle, n = 8) | brain regions with increased cFos expression ([3]; GIPRA 10, PYY 100, GDF15 2 nmol/kg s.c., vs vehicle, n = 8)
1 | LAGIPRA | lowering blood glucose | only delivered greater weight loss in combination with a low dose of the LAPYY analog | reduced | reduced | – | – | – | –
2 | GDF15: recombinant human GDF15, cytokine used as aversive agent (protein, UniProt Q99988 195-308, looked up) Growth/differentiation factor …: ARARNGDHCPLGPGRCCRLHTVRASLEDLGWADWVLSPREVQVTMCIGACPSQFRAANMHAQIKTSLHRLKPDTVPAPCCVPASYNPMVLIQKTDTGVSLQTYDDLLAKDCHCI | – | – | – | – | increased numbers | increased number | decreased cFos expression in nine regions | increased cFos expression in seven brain areas
